Screening results deposited in PubChem by Johns Hopkins Ion Channel Center.
Most compounds without a hit are left out; they make up all but 3.1% or so of the library.
hERG protect = compounds protecting human hERG from proarrhythmic drug block; activation (rescue from dofetilide block), less the hit threshold, % at 10 µM; 310,000 compounds, 0.51% hits; Q12809; CHO-hERG, FluxOR thallium flux, dofetilide IC70 present;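 active = activation above the mean of controls blocked by dofetilide plus 5 SD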;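 also: thallium influx through hERG after potassium depolarization seen as dye fluorescence rise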
KCNQ1 inh = inhibitors of human KCNQ1 potassium channel | P51787 | CHO-K1 KCNQ1, FluxOR thallium flux fluorescence; active compounds read high | B-score at 10 µM | 310,000 compounds, 1.3% hits | AID 2642;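 active = compounds whose thallium flux B-score, printed positive for inhibition, exceeds three library SD while starting fluorescence stays within three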;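 also: channel opened by potassium depolarization with thallium stimulus after 20 min compound exposure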
Target sequence (P51787 whole entry, looked up): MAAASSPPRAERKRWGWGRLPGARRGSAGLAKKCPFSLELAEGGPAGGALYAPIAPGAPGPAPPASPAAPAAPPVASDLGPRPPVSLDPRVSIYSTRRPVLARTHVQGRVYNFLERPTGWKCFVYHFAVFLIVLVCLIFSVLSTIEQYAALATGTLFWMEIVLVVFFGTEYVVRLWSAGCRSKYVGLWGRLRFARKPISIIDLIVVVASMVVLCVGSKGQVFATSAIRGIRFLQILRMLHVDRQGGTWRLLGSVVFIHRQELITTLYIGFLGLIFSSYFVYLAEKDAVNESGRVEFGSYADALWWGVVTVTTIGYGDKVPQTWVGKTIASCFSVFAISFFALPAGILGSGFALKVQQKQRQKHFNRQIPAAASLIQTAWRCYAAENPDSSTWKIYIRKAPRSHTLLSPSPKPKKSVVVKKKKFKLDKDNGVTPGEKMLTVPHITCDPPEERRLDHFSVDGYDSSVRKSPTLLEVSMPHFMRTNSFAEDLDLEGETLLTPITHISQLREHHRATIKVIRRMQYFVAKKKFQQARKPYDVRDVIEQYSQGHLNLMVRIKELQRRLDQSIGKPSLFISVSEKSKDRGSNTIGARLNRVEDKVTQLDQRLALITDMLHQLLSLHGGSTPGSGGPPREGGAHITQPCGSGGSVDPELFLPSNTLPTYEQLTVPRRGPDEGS
KCNQ1 pot = potentiates or activates the human KCNQ1 potassium channel; B-score at 10 µM; 310,000 compounds, 0.35% hits; P51787; AID 2648; CHO-K1 KCNQ1, thallium flux FluxOR fluorescence; active compounds read high;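 active = fluorescence ratio B-score, a plate-corrected score, at least three library SD, with initial intensity B-score within 5 SD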
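System: Stable KCNQ1 CHO-K1 line | Incubation: 90 min dye loading and 20 min compound exposure, both at room temperature | Measure: Ratio B score | Medium: Assay buffer for compound exposure, DMSO matched across wells | Compound dosing: Single-concentration screen | Probe or stimulus: K+/Tl+ depolarizing stimulus | Measured by: Kinetic FluxOR fluorescence, 10 s baseline plus 110 s post-stimulus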
KCNK9 block = human KCNK9 channel inhibition; HEK293 KCNK9, FluxOR thallium flux fluorescence; active compounds read low; B-score at 10 µM; Q9NPC2; 310,000 compounds, 1.2% hits;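 active = ratio B-score over 3 SD below the library mean, with starting fluorescence within 5 SD of its mean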;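 also: negative B-score means less thallium flux so channel inhibition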
KCNK3 inh = human KCNK3 channel inhibition, primary screen; O14649; CHO-KCNK3 thallium flux, FluxOR fluorescence; active compounds read low; B-score at 10 µM; 340,000 compounds, 0.84% hits;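 active = B-score under library mean minus 4 SD, starting fluorescence ratio at most library mean plus 5 SD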;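 also: more negative B-score means stronger inhibition of thallium flux through KCNK3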
* marks the source's active call; other numbers are inactive results; i = inactive; / = not tested or not shown.

SMILES	hERG protect	KCNQ1 inh	KCNQ1 pot	KCNK9 block	KCNK3 inh
CCC(=O)Oc1ccc2c(c1)O/C(=C\c1ccco1)C2=O	-16	6*	i	i	i
CC(=O)C1=C(C)OC(N)=C(C#N)C1c1cccc2ccccc12 (configuration not stated)	-14	i	i	i	i
COc1cccc(C(=O)Nc2nc(-c3ccccc3)c(-c3ccccc3)o2)c1	-7	i	9*	i	i
Cc1cc(C(=O)OCC(=O)Nc2cccnc2Cl)c2ccccc2n1	-3	i	i	i	i
Cn1c(SCC(=O)N2CCOCC2)nc2cccnc21	4.8*	i	i	i	i
CCCOC(=O)/C(C(N)=NCc1ccccc1)=C(\O)OCCC	-8	i	i	-6.6*	i
Cc1ccc(C(=O)N(CCc2ccccc2)Cc2ccccc2)cc1S(=O)(=O)N1CCOCC1	/	/	/	/	i
COC(=O)c1ccc(C2C(C#N)=C(N)Oc3cc(O)ccc32)cc1 (configuration not stated)	61*	i	i	i	i
Cc1ccc(C(=O)c2cc(C)sc2NC(=O)CN2CCN(C(=O)c3ccco3)CC2)cc1	-20	9*	i	i	i
Cc1cc(/C=N/n2cnnc2)c(C)n1-c1cc(Cl)ccc1Cl	-7	i	12*	i	i
COC(=O)c1sccc1-c1ccc(/C=N/OC(=O)c2cccs2)o1	-15	i	i	i	i
CC(C)n1cnc2c(N(C)c3ccccc3)nc(N(CCN(C)C)Cc3ccccc3)nc21	-22	i	i	i	i
O=C(NC(=S)Nc1ccc(N2CCOCC2)c(Cl)c1)c1sc2ccccc2c1Cl	21*	i	21*	i	i
Cc1cc(OC(F)F)ccc1NC(=O)Nc1ccc([N+](=O)[O-])cc1	-11	6*	i	i	i
O=C(O)CSc1nc2ccccc2c(=O)[nH]1	-8	i	i	i	i
CCCn1nc(C(=O)N2CCN(S(=O)(=O)c3ccc(C)c(C)c3)CC2)c2ccccc2c1=O	/	/	/	/	-9.5*
Cc1cc(N/N=C/c2cccc([N+](=O)[O-])c2)nc(-n2nc(C)cc2C)n1	-4	i	i	i	i
CCc1ccc2c(c1)c(N=NC1=NC(=O)CS1)c(O)n2CC	7.7*	i	16*	i	i
N#CC1=C(N)Oc2ccc3ccccc3c2C1c1cccnc1 (configuration not stated)	4.9*	i	i	i	i
Cc1nc(N)nc(N(C)c2ccccc2)c1Br	/	/	/	/	i
COc1ccc(NC(=O)CNc2cc(C)ccc2C)cc1S(=O)(=O)N1CCOCC1	/	/	/	/	i
CC(C)(C)c1ccc(C(=O)NC(=S)NNC(=O)c2cccs2)cc1	-9	i	12*	i	i
Cc1nc(-c2nc(-c3c(C(=O)NNC(=O)c4ccc(Cl)cc4)noc3C)cs2)cs1	3	i	17*	i	i
CC(=O)c1ccc(N2C(=O)C3C(C2=O)C(C(=O)c2ccc(Cl)cc2)N2CCCC32)cc1 (configuration not stated)	-20	8*	i	i	/
COC(=O)c1ccc(CSc2ncnc3sc(C)c(C)c23)o1	8.8*	i	8*	i	i
SMILES	hERG protect	KCNQ1 inh	KCNQ1 pot	KCNK9 block	KCNK3 inh
O=C(OCC(=O)N(Cc1ccccc1)Cc1ccccc1)c1ccccc1O	/	/	/	/	i
CCOC(=O)c1sc(NC(=O)c2ccccc2C(=O)O)c(C(=O)OCC)c1C	-2	i	8*	i	i
CCOC(=O)c1c(-c2ccccc2)csc1NC(=O)C(C)NCc1ccco1 (configuration not stated)	-13	7*	i	i	i
COc1ccc2[nH]c(=O)c(CN(Cc3ccco3)C(c3nnnn3Cc3ccccc3)C(C)C)cc2c1 (configuration not stated)	-9	7*	i	i	i
CC(C)C(=O)Nc1cccc(C(=O)NCCc2ccc(S(N)(=O)=O)cc2)c1	-10	i	i	i	i
CCOc1ccccc1-c1cc(C(=O)N/N=C/c2cccnc2)c2ccccc2n1	-6	i	i	i	i
COc1ccc(NC(=O)c2oc3ccccc3c2NC(=O)c2ccco2)c(OC)c1	-11	i	i	-7.8*	i
CCc1ccc(-c2nc(CSCC(=O)N3CCN(c4ccccn4)CC3)c(C)o2)cc1	-33	i	i	i	i
O=C(Nc1nnc(Cc2ccccc2)s1)c1ccco1	1	i	i	i	i
O=S(=O)(/C=C/c1ccccc1)N1CCN(c2nc(-c3ccccc3)nc3ccccc23)CC1	-13	i	i	i	i
COc1ccc2nc(C)cc(N/N=C/c3ccccc3)c2c1	/	/	/	/	-9.4*
Cc1noc(N)c1C(=O)Nc1ccc(F)cc1	-8	i	i	i	i
CC(C)Cn1c(=O)c(C(=O)N/N=C/c2cccc(F)c2)c(O)c2ccccc21	-11	i	9*	i	i
CCOC(=O)CN1NC2(CCC(C(C)(C)C)CC2)NC1=S (configuration not stated)	8.7*	i	i	i	i
COc1ccc(/C=N\NC(=O)c2ccccc2Br)cc1COc1c(F)c(F)cc(F)c1F	-9	6*	i	i	i
O=C(N/N=C\c1cn(-c2ccccc2)nc1-c1ccccc1)c1ccc2c(c1)OCO2	-36	i	i	-6.8*	i
O=C(O)c1cc(S(=O)(=O)N2CC=C(c3ccccc3)CC2)ccc1O	/	/	/	/	i
O=C(CNC(=O)c1cc(Cl)nc2ccccc12)Nc1ccccc1Br	/	/	/	/	i
CCC(=O)N1c2ccc(S(=O)(=O)NCCc3ccccc3)cc2CC1C (configuration not stated)	-2	i	i	i	i
COc1ccccc1OCCCn1cc(C#N)c2ccccc21	-1	i	i	i	i
COc1ccc(-c2csc(NC(=O)COc3ccc(N(C)S(=O)(=O)c4ccc(C)cc4)cc3)n2)cc1	-11	i	i	-8*	i
COC(=O)c1cc(=O)n(Cc2cccs2)c(=Nc2ccc(F)cc2)s1	-7	i	i	i	i
Cc1ccc(NC(=O)Nn2cnnc2)cc1	-7	i	i	i	i
Cc1ccc(-c2csc(NC(=O)C3=COCCO3)n2)cc1	-5	i	i	i	i
CCc1ccc(C(=O)COC(=O)c2cnccn2)cc1	-6	i	i	i	i
Oc1ccccc1/C=N/n1c(COc2ccccc2)n[nH]c1=S	-15	i	i	i	i
O=C1C=C(c2cccc(CO)c2)C[C@@H](c2ccc(F)cc2)C1	/	/	/	/	i
